These results are taken from ChEMBL document CHEMBL4715793 (J Med Chem, 2016).

Series [1] has as its system Hepatitis C virus. The series is described as follows: Antiviral activity against HCV J6/JFH/JC1 harboring A156T mutant infected in human Huh7.5 cells assessed as inhibition of viral replication measured after 72 hrs by qRT-PCR analysis. Type of series: functional, organism-based, Hepacivirus hominis. To be noted: J6/JFH/JC1, Huh7.5, 72 h. Background: In qPCR the cycle at which signal appears reflects the starting amount.

Series [2] relates to Hepatitis C virus. The series is described as follows: Antiviral activity against HCV infected in human HuH7.5 cells assessed as inhibition of viral RNA levels during early stage at 6.25 to 25 uM incubated for 2 hrs prior to compound washout followed by supplementation of fresh culture medium and measured after 72 hrs by qRT-PCR analysis. The format is functional, organism-based. To be noted: Hepacivirus hominis; Huh-7; dose 6.25-25 µM. In a few lines:
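Huh7.5 cells seeded 24 h earlier, infected with HCV (150 IU/cell) with simultaneous compound or solvent control for 2 h. Cells washed with PBS and given fresh medium. Intracellular RNA (qRT-PCR) and protein (Western blot) extracted at 72 h.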

A short description of series [3]: Cytotoxicity against human Huh7.5 cells assessed as reduction in cell viability incubated for 72 hrs by MTT assay. Type of series: cell-based. A digest of the protocol: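 Huh7.5 cells seeded at 3 × 10^4/cm2, grown 24 h, then exposed to compound for 72 h. Viability read by MTT assay. CC50 by Reed & Muench method, mean ± SD from three independent experiments.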
(In general: Tetrazolium assays rely on reduction of a dye to a coloured formazan, in cell work by metabolically active cells.)

Series [4] in a line: Selectivity index, ratio of CC50 for cytotoxicity against human Huh7.5 cells assessed as reduction in cell viability incubated for 72 hrs by MTT assay to EC50 for antiviral activity against HCV genotype 2a J6/JFH/JC1 infected in human Huh7.5 cells assessed as reduction in viral RNA levels measured after 72 hrs by qRT-PCR analysis. The note with it: read-out: Ratio CC50/EC50. The format is toxicity, cell-based.

Series [5] concerns Hepatitis C virus. The series is described as follows: Synergistic antiviral activity against HCV J6/JFH/JC1 infected in human HuH7.5 cells assessed as inhibition of viral protein levels at 6.25 uM in presence of daclatasvir measured after 72 hrs by western blot analysis. The format is functional, organism-based. The note with it: Hepacivirus hominis. A digest of the protocol: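 Huh7.5 cells infected with HCV (45 IU/cell) and simultaneously treated with compound (6.25 μM) alone, DAA alone, or both. […] Intracellular protein analysed by Western blot at 72 h. At least triplicate, mean ± SD, Student's t test.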
(Immunoblotting shows a protein as a band on a membrane.)

The test system of series [6] is Hepatitis C virus. Nature of the series: Antiviral activity against wild-type HCV infected in human HuH7.5 cells assessed as reduction in viral protein levels at 6.25 to 100 uM measured after 72 hrs by Western blot assay. The format is functional, organism-based. The note with it: Hepacivirus hominis, dose 6.25-100 µM. In a few lines: (§1)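 Huh7.5 cells seeded at 3 × 10^4/cm2 and incubated 24 h. Infected with wild-type HCVcc stock (45 IU/cell) with compound or solvent control added at the same time. After 72 h, intracellular RNA measured by one-step qRT-PCR and core protein by Western blot. EC50 by Reed & Muench method, mean ± SD from three independent experiments.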

In series [7] the test system is Hepatitis C virus. The series is described as follows: Antiviral activity against wild-type HCV J6/JFH/JC1 infected in human Huh7.5 cells assessed as inhibition of viral replication measured after 72 hrs by qRT-PCR analysis. The format is functional, organism-based, Hepacivirus hominis. To be noted: J6/JFH/JC1, Huh7.5, 72 h. In a few lines: as §1
Series [8] in a line: Antiviral activity against HCV subtype 2a J6/JFH/JC1 infected in human Huh7.5 cells assessed as reduction in viral RNA levels measured after 72 hrs by qRT-PCR analysis. The note with it: Hepatitis C virus, J6/JFH/JC1, Huh7.5, 72 h.

The source made the active and inactive calls. The calls are words filed in the database; no cut-off is given here.

In general, EC50 refers to the concentration at which the effect is half-maximal. As a reminder, the CC50 is the concentration giving 50% cytotoxicity. Take `COc1cc(/C=C/c2ccccc2)c(C(=O)O)c(O)c1CC=C(C)C`: the EC50 with Hepatitis C virus [1] came out at 6.44 µM; in the series on Hepatitis C virus [7], 3.03 µM; in series [8], 3.17 µM. For the same compound, the outcome in the series on Hepatitis C virus [2] was inactive. In series [3], the CC50 at 72 h stood at 91 µM. For the same compound, in series [4], the selectivity ratio at 72 h was determined as 40. Further, the result in the series with Hepatitis C virus [5] and in the series with Hepatitis C virus [6] was Active.
